Assay results published in ChEMBL document CHEMBL1125128, “(1R,3S)-1-(aminomethyl)-3,4-dihydro-5,6-dihydroxy-3-phenyl-1H-2-benzopyran: a potent and selective D1 agonist” (J Med Chem, 1990).
Several values for one entry are separate records, joined by “and”; a condition that tells them apart may be missing. Equal values may be shown once.

Tests used:
D(2) dopamine receptor [1] = target: T1, D(2) dopamine receptor (Rattus norvegicus, UniProt P61169); assay: Formation of cAMP on Dopamine receptor D2 in vitro in rat intermediate lobe; assay type: functional
T1 sequence (P61169 whole entry): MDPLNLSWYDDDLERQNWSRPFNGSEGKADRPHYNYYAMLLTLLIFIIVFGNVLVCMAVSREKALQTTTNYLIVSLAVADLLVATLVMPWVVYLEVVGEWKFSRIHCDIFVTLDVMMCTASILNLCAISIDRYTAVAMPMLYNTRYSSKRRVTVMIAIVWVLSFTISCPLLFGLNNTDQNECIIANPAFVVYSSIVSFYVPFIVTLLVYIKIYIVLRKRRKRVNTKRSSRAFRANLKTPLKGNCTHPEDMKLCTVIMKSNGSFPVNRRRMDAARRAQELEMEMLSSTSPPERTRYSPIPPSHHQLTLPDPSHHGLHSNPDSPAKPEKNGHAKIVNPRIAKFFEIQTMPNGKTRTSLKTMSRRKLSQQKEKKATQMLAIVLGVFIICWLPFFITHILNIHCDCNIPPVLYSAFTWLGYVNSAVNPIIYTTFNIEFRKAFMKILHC

D(1A) dopamine receptor = D(1A) dopamine receptor (Rattus norvegicus, UniProt P18901); assay: Binding affinity was determined by measuring the ability to displace [125I]SCH-23982 from Dopamine receptor D1 in rat caudate (in vitro)
D(1A) dopamine receptor, sequence (P18901 whole entry): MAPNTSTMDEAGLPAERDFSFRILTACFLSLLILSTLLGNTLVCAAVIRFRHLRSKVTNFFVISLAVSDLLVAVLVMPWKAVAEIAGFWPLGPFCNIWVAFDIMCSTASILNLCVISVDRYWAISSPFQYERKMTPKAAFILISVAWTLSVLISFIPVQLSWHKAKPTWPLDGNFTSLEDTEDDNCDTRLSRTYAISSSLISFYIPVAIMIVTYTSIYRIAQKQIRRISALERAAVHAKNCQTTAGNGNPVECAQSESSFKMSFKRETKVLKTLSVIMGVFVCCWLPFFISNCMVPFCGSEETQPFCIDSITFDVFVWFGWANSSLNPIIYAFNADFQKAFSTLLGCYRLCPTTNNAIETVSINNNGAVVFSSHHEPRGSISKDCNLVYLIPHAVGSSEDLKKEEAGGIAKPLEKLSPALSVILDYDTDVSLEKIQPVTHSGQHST
How it was run: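 Homogenized rat caudate was used as the tissue source. [¹²⁵I]SCH23982 was the displaced radioligand, and affinity was expressed as Ki. Values are means with the SEM range.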

D(2) dopamine receptor [2] = target: T1, D(2) dopamine receptor; assay: Binding affinity was determined by measuring the ability to displace [125I]N-(p-aminophenethyl)-spiroperidol from Dopamine receptor D2 in rat caudate (in vitro)
How it was run: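 Homogenized rat caudate was the tissue, and [¹²⁵I]-N-(p-aminophenethyl)spiroperidol was the radioligand displaced. Values are means with the SEM range.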

[3] = target: D(2) dopamine receptor (Rattus norvegicus) (UniProt P61169); assay: Percent intrinsic activity was determined by measuring the formation of cAMP on Dopamine receptor D2 in vitro in rat intermediate lobe; assay type: functional
D(2) dopamine receptor (Rattus norvegicus), sequence (P61169 whole entry): as the sequence (P61169 whole entry) above

`NCC1OCCc2c1ccc(O)c2O` (stereo not given) [listing 1 of 3 here] gave an EC50 (D(2) dopamine receptor [1]) of 2850 nM, a Ki (D(1A) dopamine receptor) of 1030 nM and a Ki (D(2) dopamine receptor [2]) of 4610 nM.
`NC[C@@H]1O[C@H](c2ccccc2)Cc2c1ccc(O)c2O` (stereo in doubt; form 1) [listing 1 of 2 here] was tested, and the IA [3] was 101% and 98%.
With `NC[C@@H]1O[C@H](c2ccccc2)Cc2c1ccc(O)c2O` (stereo in doubt; form 2) [listing 1 of 2 here] the IA [3] was 98% and 101%.
In the case of `NC[C@@H]1O[C@H](c2ccccc2)Cc2c1ccc(O)c2O` (stereo in doubt; form 2) [listing 2 of 2 here], the EC50 (D(2) dopamine receptor [1]) is reported as 10200 nM and 3910 nM and the Ki (D(2) dopamine receptor [2]) is reported as 807 nM and 776 nM.
In the case of `NC[C@H]1O[C@@H](c2ccccc2)Cc2c1ccc(O)c2O`, the EC50 (D(2) dopamine receptor [1]) is reported as > 10000 nM and the Ki (D(2) dopamine receptor [2]) is reported as > 10000 nM.
With `NCC1OCCc2c1ccc(O)c2O` (stereo not given) [listing 2 of 3 here] the EC50 (D(2) dopamine receptor [1]) was 2850 nM, the Ki (D(1A) dopamine receptor) was 1030 nM and the Ki (D(2) dopamine receptor [2]) was 4610 nM.
In the case of `NC[C@@H]1O[C@H](c2ccccc2)Cc2c1ccc(O)c2O` (stereo in doubt; form 1) [listing 2 of 2 here], the EC50 (D(2) dopamine receptor [1]) is reported as 3910 nM and 10200 nM and the Ki (D(2) dopamine receptor [2]) is reported as 776 nM and 807 nM.
`NCC1OCCc2c1ccc(O)c2O` (stereo not given) [listing 3 of 3 here] gave an IA [3] of 96%.
